Source: ChEMBL document CHEMBL1268908, “Design, synthesis, radiolabeling, and in vivo evaluation of carbon-11 labeled N-[2-[4-(3-cyanopyridin-2-yl)piperazin-1-yl]ethyl]-3-methoxybenzamide, a potential positron emission tomography tracer for the dopamine D(4) receptors” (J Med Chem, 2010)

How the values were obtained:
Assay type in all cases: ADME, organism-based, Macaca mulatta
Hippocampus [1] = experiment: Biodistribution in rhesus monkey hippocampus at 150.3 MBq, iv after 0.25 mins; details: in vivo, 15 s
How it was run: (§1)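 Single male rhesus monkey anesthetized with ketamine 10 mg/kg im, head fixed. Attenuation correction by 20 min 68Ge-68Ga transmission scan. [11C]-tracer in saline (pH 7.4) given iv, specific radioactivity 2.9 TBq/μmol at injection. Dynamic 3D PET emission scan over 90 min in frames of 0.5 to 5 min. MRI T1 images used to define VOIs. Uptake expressed as […].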

[2] = Biodistribution in rhesus monkey cingulate cortex at 150.3 MBq, iv after 0.25 mins; details: in vivo, 15 s
How it was run: (§2)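 Male rhesus monkey under ketamine (10 mg/kg im) with head fixation. After a 20 min 68Ge-68Ga transmission scan, the [11C]-labelled tracer in saline (pH 7.4) was injected iv, at 2.9 TBq/μmol specific radioactivity at injection. A dynamic 3D PET scan followed over 90 min (6×0.5, 7×1, 20×2, 8×5 min frames). Regions were defined on T1-weighted 1.5 T MRI, and uptake is given as %ID/mL.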

Striatum [3] = experiment: Biodistribution in rhesus monkey striatum at 150.3 MBq, iv after 0.25 mins; details: in vivo, 15 s
[4] = Biodistribution in rhesus monkey entorhinal cortex at 150.3 MBq, iv after 0.75 mins; details: in vivo, 45 s; how it was run: as §1
Hippocampus [5] = experiment: Biodistribution in rhesus monkey hippocampus at 150.3 MBq, iv after 1.25 mins; details: in vivo, 75 s; how it was run: as §1
[6] = Biodistribution in rhesus monkey cerebellum at 150.3 MBq, iv after 1.25 mins; details: in vivo, 75 s; how it was run: as §2
Hippocampus [7] = experiment: Biodistribution in rhesus monkey hippocampus at 150.3 MBq, iv after 1.75 mins; details: in vivo, 105 s; how it was run: as §1
Striatum [8] = experiment: Biodistribution in rhesus monkey striatum at 150.3 MBq, iv after 2.25 mins; details: in vivo, 135 s
Hippocampus [9] = experiment: Biodistribution in rhesus monkey hippocampus at 150.3 MBq, iv after 3.5 mins; details: in vivo
How it was run: (§3)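 Male rhesus monkey under ketamine 10 mg/kg im, head fixed; 20 min 68Ge-68Ga transmission scan, then 90 min dynamic 3D PET (6×0.5, 7×1, 20×2, 8×5 min frames) after iv [11C]-labelled tracer in saline, specific radioactivity about 2.9 TBq/μmol at injection. Regions defined on T1-weighted MRI; uptake expressed as % injected dose per mL.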

[10] = Biodistribution in rhesus monkey cerebellum at 150.3 MBq, iv after 6.5 mins; details: in vivo; how it was run: as §2
[11] = Biodistribution in rhesus monkey occipital lobe at 150.3 MBq, iv after 6.5 mins; details: in vivo
[12] = Biodistribution in rhesus monkey retina at 150.3 MBq, iv after 6.5 mins; details: in vivo
[13] = Biodistribution in rhesus monkey cingulate cortex at 150.3 MBq, iv after 7.5 mins; details: in vivo, 0.125 h; how it was run: as §1
[14] = Biodistribution in rhesus monkey retina at 150.3 MBq, iv after 11 mins; details: in vivo
[15] = Biodistribution in rhesus monkey cerebellum at 150.3 MBq, iv after 13 mins; details: in vivo; how it was run: as §2
Hippocampus [16] = experiment: Biodistribution in rhesus monkey hippocampus at 150.3 MBq, iv after 15 mins; details: in vivo, 0.25 h; how it was run: as §1
[17] = Biodistribution in rhesus monkey cingulate cortex at 150.3 MBq, iv after 15 mins; details: in vivo, 0.25 h; how it was run: as §2
Hippocampus [18] = experiment: Biodistribution in rhesus monkey hippocampus at 150.3 MBq, iv after 19 mins; details: in vivo; how it was run: as §1
Striatum [19] = experiment: Biodistribution in rhesus monkey striatum at 150.3 MBq, iv after 19 mins; details: in vivo
Hippocampus [20] = experiment: Biodistribution in rhesus monkey hippocampus at 150.3 MBq, iv after 23 mins; details: in vivo; how it was run: as §1
[21] = Biodistribution in rhesus monkey occipital lobe at 150.3 MBq, iv after 23 mins; details: in vivo; how it was run: as §3
[22] = Biodistribution in rhesus monkey entorhinal cortex at 150.3 MBq, iv after 29 mins; details: in vivo; how it was run: as §1
Striatum [23] = experiment: Biodistribution in rhesus monkey striatum at 150.3 MBq, iv after 37 mins; details: in vivo
Striatum [24] = experiment: Biodistribution in rhesus monkey striatum at 150.3 MBq, iv after 41 mins; details: in vivo
[25] = Biodistribution in rhesus monkey cerebellum at 150.3 MBq, iv after 41 mins; details: in vivo; how it was run: as §2
[26] = Biodistribution in rhesus monkey cingulate cortex at 150.3 MBq, iv after 47 mins; details: in vivo; how it was run: as §2
Hippocampus [27] = experiment: Biodistribution in rhesus monkey hippocampus at 150.3 MBq, iv after 57.5 mins; details: in vivo; how it was run: as §3
Hippocampus [28] = experiment: Biodistribution in rhesus monkey hippocampus at 150.3 MBq, iv after 62.5 mins; details: in vivo; how it was run: as §3
[29] = Biodistribution in rhesus monkey cingulate cortex at 150.3 MBq, iv after 77.5 mins; details: in vivo; how it was run: as §1
Striatum [30] = experiment: Biodistribution in rhesus monkey striatum at 150.3 MBq, iv after 77.5 mins; details: in vivo
[31] = Biodistribution in rhesus monkey occipital lobe at 150.3 MBq, iv after 77.5 mins; details: in vivo
Hippocampus [32] = experiment: Biodistribution in rhesus monkey hippocampus at 150.3 MBq, iv after 52.5 mins; details: in vivo, 0.875 h; how it was run: as §3
Striatum [33] = experiment: Biodistribution in rhesus monkey striatum at 150.3 MBq, iv after 72.5 mins; details: in vivo

Drug uptake (Hippocampus [1]): 39.52 kBq/ml
Drug uptake [2]: 46.02 kBq/ml
Drug uptake (Striatum [3]): 42.71 kBq/ml
Drug uptake [4]: 36.57 kBq/ml
Drug uptake (Hippocampus [5]): 55.94 kBq/ml
Drug uptake [6]: 51.01 kBq/ml
Drug uptake (Hippocampus [7]): 50.86 kBq/ml
Drug uptake (Striatum [8]): 51.53 kBq/ml
Drug uptake (Hippocampus [9]): 43.93 kBq/ml
Drug uptake [10]: 31.35 kBq/ml
Drug uptake [11]: 30.03 kBq/ml
Drug uptake [12]: 44.54 kBq/ml
Drug uptake [13]: 32.75 kBq/ml
Drug uptake [14]: 49.56 kBq/ml
Drug uptake [15]: 21.2714 kBq/ml
Drug uptake (Hippocampus [16]): 20.97 kBq/ml
Drug uptake [17]: 20.1 kBq/ml
Drug uptake (Hippocampus [18]): 18.77 kBq/ml
Drug uptake (Striatum [19]): 20.01 kBq/ml
Drug uptake (Hippocampus [20]): 17.98 kBq/ml
Drug uptake [21]: 15.16 kBq/ml
Drug uptake [22]: 15.05 kBq/ml
Drug uptake (Striatum [23]): 12.6 kBq/ml
Drug uptake (Striatum [24]): 11.2 kBq/ml
Drug uptake [25]: 10.86 kBq/ml
Drug uptake [26]: 10.29 kBq/ml
Drug uptake (Hippocampus [27]): 7.745 kBq/ml
Drug uptake (Hippocampus [28]): 8.242 kBq/ml
Drug uptake [29]: 9.3 kBq/ml
Drug uptake (Striatum [30]): 8.262 kBq/ml
Drug uptake [31]: 8.127 kBq/ml
Drug uptake (Hippocampus [32]): 9.565 kBq/ml
Drug uptake (Striatum [33]): 9.016 kBq/ml
Compound: [11CH3]Oc1cccc(C(=O)NCCN2CCN(c3ncccc3C#N)CC2)c1
